From ChEMBL document CHEMBL1138270, “Antimycobacterial activities of novel 1-(cyclopropyl/tert-butyl/4-fluorophenyl)-1,4-dihydro- 6-nitro-4-oxo-7-(substituted secondary amino)-1,8-naphthyridine-3-carboxylic acid” (J Med Chem, 2007)
Converted amounts (≈) assume the structure as drawn.

How the values were obtained:
[1] = tested on: Vero; assay: Cytotoxicity against Vero cells after 72 hrs by MTT assay; assay type: cell-based; details: Chlorocebus sabaeus
Outline: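 Vero cells were exposed to serially diluted compound up to 62.5 µg/mL for 72 h. Viability was read by cellular conversion of MTT to formazan (CellTiter 96 non-radioactive proliferation assay), and IC50 was derived.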

[2] = tested on: Mycobacterium tuberculosis; assay: Antimycobacterial activity against Mycobacterium tuberculosis H37Rv by agar dilution method; assay type: functional
Outline: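 MIC was determined by agar dilution, in duplicate.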

[3] = tested on: Mycolicibacterium smegmatis; assay: Antimicrobial activity against Mycobacterium smegmatis by agar dilution method; assay type: functional
Outline: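 Agar dilution against M. smegmatis ATCC 14468; MIC determined in duplicate.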

[4] = Inhibition of Mycobacterium smegmatis DNA gyrase supercoiling activity; set-up: species or system Mycolicibacterium smegmatis
Outline: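 Gyrase purified from M. smegmatis was preincubated with compound in DMSO (5% DMSO in reaction). 400 ng relaxed pUC18 was added in 35 mM Tris-HCl pH 7.5, 5 mM MgCl2, 25 mM K-glutamate, 2 mM spermidine, 2 mM ATP, BSA, tRNA and 5% glycerol, 1 h at 37 °C. Samples were heat-inactivated, run on 1% agarose in TAE, and ethidium-stained; IC50 was derived.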

Q: Which results are given for CC1(C)COCN1c1nc2c(cc1[N+](=O)[O-])c(=O)c(C(=O)O)cn2C1CC1?
A: IC50 [1]: 167 µM; MIC [2]: 0.51 µM (≈ 0.191 µg/mL); MIC [3]: 4.17 µM (≈ 1.56 µg/mL)

Q: Which results are given for O=C(O)c1cn(-c2ccc(F)cc2)c2nc(N3CCN(C(=O)C4COc5ccccc5O4)CC3)c([N+](=O)[O-])cc2c1=O (stereo not given)?
A: IC50 [1]: > 54.3 µM; MIC [2]: 10.9 µM (≈ 6.25 µg/mL); MIC [3]: 21.7 µM (≈ 12.5 µg/mL)

Q: For O=C(O)c1cn(-c2ccc(F)cc2)c2nc(N3CCN(C(c4ccccc4)c4ccc(Cl)cc4)CC3)c([N+](=O)[O-])cc2c1=O (stereo not given), which IC50 [1] is on record?
A: The IC50 was 102 µM.

Q: And the MIC [2]?
A: Its MIC is 1.27 µM (≈ 0.78 µg/mL).

Q: What about the MIC [3] of the same compound?
A: Its MIC is 5.09 µM (≈ 3.13 µg/mL).

Q: With CC(C)(C)n1cc(C(=O)O)c(=O)c2cc([N+](=O)[O-])c(N3CCN(C(c4ccccc4)c4ccc(Cl)cc4)CC3)nc21 (stereo not given) as the compound, how does the IC50 [1] read?
A: The IC50 was > 108 µM.

Q: What about the MIC [2] of the same compound?
A: Its MIC is 1.35 µM (≈ 0.778 µg/mL).

Q: And the MIC [3]?
A: Its MIC is 174 µM (≈ 100 µg/mL).

Q: Which IC50 [1] does the source give for O=C(O)c1cn(C2CC2)c2nc(N3CCN(C(c4ccccc4)c4ccc(Cl)cc4)CC3)c([N+](=O)[O-])cc2c1=O (stereo not given) here?
A: The IC50 was 112 µM.

Q: What about the MIC [2] of the same compound?
A: Its MIC is 5.59 µM (≈ 3.13 µg/mL).

Q: What about the MIC [3] of the same compound?
A: The MIC was 22.3 µM (≈ 12.5 µg/mL).

Q: Which IC50 [1] does the source give for O=C(O)c1cn(-c2ccc(F)cc2)c2nc(N3CCC(O)(c4ccc(Cl)cc4)CC3)c([N+](=O)[O-])cc2c1=O here?
A: Its IC50 is 59.6 µM.

Q: What about the MIC [2] of the same compound?
A: Its MIC is 2.89 µM (≈ 1.56 µg/mL).

Q: And the MIC [3]?
A: Its MIC is 11.6 µM (≈ 6.25 µg/mL).

Q: Which IC50 [1] does the source give for CC(C)(C)n1cc(C(=O)O)c(=O)c2cc([N+](=O)[O-])c(N3CCC(N4CCCCC4)CC3)nc21 here?
A: The IC50 was > 137 µM.

Q: And the MIC [2]?
A: Its MIC is 1.7 µM (≈ 0.778 µg/mL).

Q: What about the MIC [3] of the same compound?
A: The MIC was 6.84 µM (≈ 3.13 µg/mL).

Q: For O=C(O)c1cn(C2CC2)c2nc(N3CCC(n4c(=O)[nH]c5cc(Cl)ccc54)CC3)c([N+](=O)[O-])cc2c1=O, which IC50 [1] is on record?
A: Its IC50 is 55.5 µM.

Q: What about the MIC [2] of the same compound?
A: Its MIC is 2.97 µM (≈ 1.56 µg/mL).

Q: What about the MIC [3] of the same compound?
A: Its MIC is 23.8 µM (≈ 12.5 µg/mL).

Q: With CC(C)(C)n1cc(C(=O)O)c(=O)c2cc([N+](=O)[O-])c(N3CCC(n4c(=O)[nH]c5cc(Cl)ccc54)CC3)nc21 as the compound, how does the IC50 [1] read?
A: Its IC50 is 57.7 µM.

Q: What about the MIC [2] of the same compound?
A: Its MIC is 2.88 µM (≈ 1.56 µg/mL).

Q: What about the MIC [3] of the same compound?
A: The MIC was 11.5 µM (≈ 6.24 µg/mL).

Q: With O=C(O)c1cn(C2CC2)c2nc(N3CCC(O)(c4ccc(Cl)cc4)CC3)c([N+](=O)[O-])cc2c1=O as the compound, how does the IC50 [1] read?
A: Its IC50 is 64.4 µM.

Q: And the MIC [2]?
A: Its MIC is 6.46 µM (≈ 3.13 µg/mL).

Q: And the MIC [3]?
A: The MIC was 25.8 µM (≈ 12.5 µg/mL).

Q: For CCN(CC)C(=O)C1CCCN(c2nc3c(cc2[N+](=O)[O-])c(=O)c(C(=O)O)cn3C2CC2)C1 (stereo not given), which IC50 [1] is on record?
A: The IC50 was > 137 µM.

Q: And the MIC [2]?
A: Its MIC is 3.41 µM (≈ 1.56 µg/mL).

Q: And the MIC [3]?
A: Its MIC is 109 µM (≈ 50 µg/mL).

Q: With CCN(CC)C(=O)C1CCCN(c2nc3c(cc2[N+](=O)[O-])c(=O)c(C(=O)O)cn3-c2ccc(F)cc2)C1 (stereo not given) as the compound, how does the IC50 [1] read?
A: The IC50 was > 122 µM.

Q: What about the MIC [2] of the same compound?
A: The MIC was 3.05 µM (≈ 1.56 µg/mL).

Q: What about the MIC [3] of the same compound?
A: Its MIC is 12.2 µM (≈ 6.25 µg/mL).

Q: For CCN(CC)C(=O)C1CCCN(c2nc3c(cc2[N+](=O)[O-])c(=O)c(C(=O)O)cn3C(C)(C)C)C1 (stereo not given), which IC50 [1] is on record?
A: The IC50 was > 132 µM.

Q: And the MIC [2]?
A: Its MIC is 3.29 µM (≈ 1.56 µg/mL).

Q: And the MIC [3]?
A: The MIC was 106 µM (≈ 50 µg/mL).

Q: For O=C(O)c1cn(-c2ccc(F)cc2)c2nc(N3CCN(Cc4ccc5c(c4)OCO5)CC3)c([N+](=O)[O-])cc2c1=O, which IC50 [1] is on record?
A: The IC50 was 57.1 µM.

Q: And the MIC [2]?
A: The MIC was 11.4 µM (≈ 6.25 µg/mL).

Q: What about the MIC [3] of the same compound?
A: The MIC was 45.7 µM (≈ 25 µg/mL).

Q: Which IC50 [1] does the source give for CC(C)(C)n1cc(C(=O)O)c(=O)c2cc([N+](=O)[O-])c(N3CCN(Cc4ccc5c(c4)OCO5)CC3)nc21 here?
A: Its IC50 is > 123 µM.

Q: What about the MIC [2] of the same compound?
A: The MIC was 1.53 µM (≈ 0.78 µg/mL).

Q: What about the MIC [3] of the same compound?
A: The MIC was 6.14 µM (≈ 3.13 µg/mL).

Q: What does the source list for O=C(O)c1cn(-c2ccc(F)cc2)c2nc(N3CCC4(CC3)OCCO4)c([N+](=O)[O-])cc2c1=O?
A: IC50 [1]: 133 µM; MIC [2]: 6.65 µM (≈ 3.13 µg/mL); MIC [3]: 26.6 µM (≈ 12.5 µg/mL)

Q: What does the source list for CC(C)(C)n1cc(C(=O)O)c(=O)c2cc([N+](=O)[O-])c(N3CCC4(CC3)OCCO4)nc21?
A: IC50 [1]: 144 µM; MIC [2]: 0.9 µM (≈ 0.389 µg/mL); MIC [3]: 3.61 µM (≈ 1.56 µg/mL); IC50 [4]: 92.5 µM

Q: For CN1CCN(c2nc3c(cc2[N+](=O)[O-])c(=O)c(C(=O)O)cn3C2CC2)CC1c1ccccc1 (stereo not given), which IC50 [1] is on record?
A: The IC50 was 139 µM.

Q: What about the MIC [2] of the same compound?
A: The MIC was 6.96 µM (≈ 3.13 µg/mL).

Q: What about the MIC [3] of the same compound?
A: The MIC was 27.8 µM (≈ 12.5 µg/mL).

Q: Which IC50 [1] does the source give for CC(C)(C)NC(=O)C1c2ccccc2CCN1c1nc2c(cc1[N+](=O)[O-])c(=O)c(C(=O)O)cn2C1CC1 (stereo not given) here?
A: The IC50 was 124 µM.

Q: What about the MIC [2] of the same compound?
A: The MIC was 3.09 µM (≈ 1.56 µg/mL).

Q: What about the MIC [3] of the same compound?
A: The MIC was 24.7 µM (≈ 12.5 µg/mL).

Q: What does the source list for O=C(O)c1cn(C2CC2)c2nc(N3CCSCC3)c([N+](=O)[O-])cc2c1=O?
A: IC50 [1]: 166 µM; MIC [2]: 8.32 µM (≈ 3.13 µg/mL); MIC [3]: 33.2 µM (≈ 12.5 µg/mL)

Q: For CN1CCN(c2nc3c(cc2[N+](=O)[O-])c(=O)c(C(=O)O)cn3-c2ccc(F)cc2)CC1c1ccccc1 (stereo not given), which IC50 [1] is on record?
A: Its IC50 is 124 µM.

Q: What about the MIC [2] of the same compound?
A: The MIC was 0.77 µM (≈ 0.388 µg/mL).

Q: What about the MIC [3] of the same compound?
A: The MIC was 3.09 µM (≈ 1.56 µg/mL).

Q: And the IC50 [4]?
A: Its IC50 is 99.3 µM.
